Measured values published in ChEMBL document CHEMBL4414649, “Microbial Transformation of Cycloastragenol and Astragenol by Endophytic Fungi Isolated from Astragalus Species” (J Nat Prod, 2019).

Assays:
[1] = molecular target: Telomerase reverse transcriptase (Homo sapiens) (UniProt O14746); assay: Activation of telomerase activity in human neonatal primary epidermal keratinocytes assessed as fold change at 0.1 nM after 24 hrs by PCR-based TRAP assay relative to untreated control
In short: (§1)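 HEKn cells from ATCC, grown in dermal basal cell medium with keratinocyte growth supplements. Seeded, medium refreshed next day, then treated 24 h the following day (0.1–30 nM; DMSO control). 2 × 10^5 harvested cells lysed on ice 30 min, lysate spun 16000g 20 min. Telomerase measured by TRAP PCR-ELISA, absorbance at 450 nm (reference ~690 nm). Fold activation versus DMSO-treated cells.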

[2] = molecular target: Telomerase reverse transcriptase (Homo sapiens) (UniProt O14746); assay: Activation of telomerase activity in human neonatal primary epidermal keratinocytes assessed as fold change at 0.1 to 30 nM after 24 hrs by PCR-based TRAP assay relative to untreated control; in short: as §1
[3] = molecular target: Telomerase reverse transcriptase (Homo sapiens) (UniProt O14746); assay: Activation of telomerase activity in human neonatal primary epidermal keratinocytes assessed as fold change at 2 nM after 24 hrs by PCR-based TRAP assay relative to untreated control; in short: as §1
[4] = molecular target: Telomerase reverse transcriptase (Homo sapiens) (UniProt O14746); assay: Activation of telomerase activity in human neonatal primary epidermal keratinocytes assessed as fold change at 0.5 nM after 24 hrs by PCR-based TRAP assay relative to untreated control; in short: as §1

Chain of Telomerase reverse transcriptase (Homo sapiens) (O14746 whole entry): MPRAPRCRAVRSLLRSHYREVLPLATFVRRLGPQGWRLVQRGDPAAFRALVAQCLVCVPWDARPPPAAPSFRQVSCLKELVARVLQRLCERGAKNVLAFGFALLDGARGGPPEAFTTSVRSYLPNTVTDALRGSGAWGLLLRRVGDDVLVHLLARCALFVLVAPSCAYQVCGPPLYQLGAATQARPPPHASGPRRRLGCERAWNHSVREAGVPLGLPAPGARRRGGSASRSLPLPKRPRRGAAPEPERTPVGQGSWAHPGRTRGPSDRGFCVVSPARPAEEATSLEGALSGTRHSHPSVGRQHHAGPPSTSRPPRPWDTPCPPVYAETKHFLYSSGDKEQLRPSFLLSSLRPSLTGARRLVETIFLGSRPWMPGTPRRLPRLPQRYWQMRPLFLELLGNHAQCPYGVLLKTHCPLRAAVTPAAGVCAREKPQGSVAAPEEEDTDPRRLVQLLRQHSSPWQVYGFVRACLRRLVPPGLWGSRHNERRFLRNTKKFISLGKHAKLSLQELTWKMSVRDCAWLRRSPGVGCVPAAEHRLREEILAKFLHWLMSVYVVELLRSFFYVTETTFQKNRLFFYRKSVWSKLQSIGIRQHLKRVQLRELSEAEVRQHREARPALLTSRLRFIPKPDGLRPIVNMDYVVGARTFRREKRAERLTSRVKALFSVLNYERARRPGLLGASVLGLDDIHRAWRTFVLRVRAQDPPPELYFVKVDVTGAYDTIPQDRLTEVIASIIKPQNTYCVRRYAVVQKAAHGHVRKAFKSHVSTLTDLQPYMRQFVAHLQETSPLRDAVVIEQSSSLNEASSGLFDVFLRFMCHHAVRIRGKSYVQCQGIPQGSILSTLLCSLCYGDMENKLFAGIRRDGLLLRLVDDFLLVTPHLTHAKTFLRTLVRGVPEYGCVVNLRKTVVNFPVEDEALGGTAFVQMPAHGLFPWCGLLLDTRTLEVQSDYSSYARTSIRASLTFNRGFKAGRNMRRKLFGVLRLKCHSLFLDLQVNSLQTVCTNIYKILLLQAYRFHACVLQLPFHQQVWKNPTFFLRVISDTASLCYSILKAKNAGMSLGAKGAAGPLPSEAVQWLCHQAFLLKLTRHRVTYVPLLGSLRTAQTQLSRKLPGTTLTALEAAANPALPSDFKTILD

fold change (FC) [1]	fold change (FC) [2]	fold change (FC) [3]	fold change (FC) [4]	Compound
3.5	1.5 to 5.2	–	–	CC(C)(O)[C@@H]1CC[C@](C)([C@H]2[C@@H](O)C[C@@]3(CO)[C@@H]4C[C@H](O)[C@H]5C(C)(C)C(=O)CC[C@@]56C[C@@]46CC[C@]23C)O1
–	1.5 to 5.2	–	–	CC(C)(O)[C@@H]1CC[C@](C)([C@H]2[C@@H](O)C[C@@]3(C)[C@@H]4C[C@H](O)[C@H]5C(C)(C)C(=O)CC[C@@]56C[C@@]46[C@@H](O)C[C@]23C)O1

Continued, compound first:

Compound	fold change (FC) [1]	fold change (FC) [2]	fold change (FC) [3]	fold change (FC) [4]
CC(C)(O)[C@@H]1CC[C@](C)([C@H]2[C@@H](O)C[C@@]3(C)[C@@H]4C[C@H](O)[C@H]5C(C)(C)[C@@H](O)CC[C@@]56C[C@@]46CC[C@]23C)O1	1.5	1.5 to 5.2	5.2	–
CC(C)(O)[C@@H]1CC[C@](C)([C@H]2[C@@H](O)C[C@@]3(C)[C@@H]4C[C@H](O)[C@H]5C(C)(C)[C@@H](O)CC[C@@]56C[C@@]46C[C@H](O)[C@]23C)O1	–	1.5 to 5.2	–	5
CC(C)(O)[C@@H]1CC[C@](C)([C@H]2[C@@H](O)C[C@@]3(C)[C@@H]4C[C@H](O)[C@H]5C(C)(C)[C@@H](O)CC[C@]5(C)C4=C[C@H](O)[C@]23C)O1	3.8	1.5 to 5.2	–	–
